Laboratory results: ChEMBL document CHEMBL2034814, “Synthesis and evaluation of γ-lactam analogs of PGE₂ as EP4 and EP2/EP4 agonists” (Bioorg Med Chem, 2012)

Experiments:
[1] = target: Prostaglandin E2 receptor EP4 subtype (Rattus norvegicus, UniProt P43114); assay: Agonist activity at rat EP4 receptor expressed in CHO cells assessed as cAMP production after 10 mins by radioimmunoassay; format: functional, cell-based
[2] = Drug release from PLGA microsphere assessed as compound remaining in microsphere at 100 ug/ml after 21 days; format: physicochemical; settings: 504 h
Rattus norvegicus [3] = assay: Induction of bone fracture healing in CrJ:CD(SD)IGS rat assessed as breaking strength of fractured fibulae at 100 ug/kg administered tropically as PLGA microsphere formulation measured after 17 days relative to control; format: functional
How it was run: (§1)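 Male Sprague–Dawley rats, 8 weeks old. Under sodium pentobarbital (30–50 mg/kg) the left fibula midshaft was exposed and cut. Compound in PLGA microspheres injected topically at the fracture. At 17 days fibulae removed for three-point destructive bending; breaking strength expressed as % of the mean of nonfractured fibulae from intact rats, with vehicle-treated fractured controls.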

Rattus norvegicus [4] = assay: Toxicity in CrJ:CD(SD)IGS rat assessed as change in mean blood pressure at 1000 ug/kg administered tropically as PLGA microsphere formulation; format: organism-based; settings: in vivo, topical_or_ocular, 1 mg/kg
How it was run: (§2)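 Male Sprague–Dawley rats, 7–9 weeks old, anesthetized with urethane (1.5 g/kg, sc); compound given as PLGA microsphere formulation, with heart rate and mean blood pressure monitored.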

[5] = Drug release from PLGA microsphere assessed as compound remaining in microsphere at 100 ug/ml after 14 days; format: physicochemical; settings: 336 h
Rattus norvegicus [6] = assay: Toxicity in CrJ:CD(SD)IGS rat assessed as change in heart rate at 3000 ug/kg, administered tropically as PLGA microsphere formulation; format: organism-based; settings: in vivo, topical_or_ocular, 3 mg/kg; how it was run: as §2
Rattus norvegicus [7] = assay: Toxicity in CrJ:CD(SD)IGS rat assessed as change in heart rate at 1000 ug/kg, administered tropically as PLGA microsphere formulation; format: organism-based; settings: in vivo, topical_or_ocular, 1 mg/kg; how it was run: as §2
[8] = target: Prostaglandin E2 receptor EP2 subtype (Mus musculus, UniProt Q62053); assay: Displacement of [3H]PGE2 from mouse EP2 receptor expressed in CHO cells after 60 mins by scintillation counting; format: cell-based
Rattus norvegicus [9] = assay: Toxicity in CrJ:CD(SD)IGS rat assessed as change in mean blood pressure at 3000 ug/kg administered tropically as PLGA microsphere formulation; format: organism-based; settings: in vivo, topical_or_ocular, 3 mg/kg; how it was run: as §2
Rattus norvegicus [10] = assay: Induction of bone fracture healing in CrJ:CD(SD)IGS rat assessed as breaking strength of fractured fibulae at 30 ug/kg administered tropically as PLGA microsphere formulation measured after 17 days relative to control; format: functional; how it was run: as §1
[11] = Drug release from PLGA microsphere assessed as compound remaining in microsphere at 100 ug/ml after 7 days; format: physicochemical; settings: 168 h
[12] = target: T1, Prostaglandin E2 receptor EP3 subtype (Mus musculus, UniProt P30557); assay: Displacement of [3H]PGE2 from mouse EP3 receptor expressed in CHO cells after 60 mins by scintillation counting; format: cell-based
T1 sequence (P30557 whole entry): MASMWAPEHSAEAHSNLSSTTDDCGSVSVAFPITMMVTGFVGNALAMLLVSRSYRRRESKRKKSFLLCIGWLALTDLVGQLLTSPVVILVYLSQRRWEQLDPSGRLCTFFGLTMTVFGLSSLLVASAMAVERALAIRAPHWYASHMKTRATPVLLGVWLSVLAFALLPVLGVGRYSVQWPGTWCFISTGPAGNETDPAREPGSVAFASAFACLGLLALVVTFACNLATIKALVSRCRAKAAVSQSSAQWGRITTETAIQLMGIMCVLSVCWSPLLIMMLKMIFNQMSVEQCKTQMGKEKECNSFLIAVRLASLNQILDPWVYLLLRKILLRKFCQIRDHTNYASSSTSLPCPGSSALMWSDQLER

[13] = Drug release from PLGA microsphere assessed as compound remaining in microsphere at 100 ug/ml after 28 days; format: physicochemical; settings: 672 h
Rattus norvegicus [14] = assay: Toxicity in CrJ:CD(SD)IGS rat assessed as change in heart rate at 300 ug/kg, administered tropically as PLGA microsphere formulation; format: organism-based; settings: in vivo, topical_or_ocular, 0.3 mg/kg; how it was run: as §2
[15] = target: Prostaglandin E2 receptor EP4 subtype (Mus musculus, UniProt P32240); assay: Displacement of [3H]PGE2 from mouse EP4 receptor expressed in CHO cells after 60 mins by scintillation counting; format: cell-based
Rattus norvegicus [16] = assay: Induction of bone fracture healing in CrJ:CD(SD)IGS rat assessed as breaking strength of fractured fibulae at 300 ug/kg administered tropically as PLGA microsphere formulation measured after 17 days relative to control; format: functional; how it was run: as §1
Rattus norvegicus [17] = assay: Induction of bone fracture healing in CrJ:CD(SD)IGS rat assessed as breaking strength of fractured fibulae administered tropically as PLGA microsphere formulation measured after 17 days relative to control; format: functional, organism-based; how it was run: as §1
Rattus norvegicus [18] = assay: Toxicity in CrJ:CD(SD)IGS rat assessed as change in mean blood pressure at 300 ug/kg administered tropically as PLGA microsphere formulation; format: organism-based; settings: in vivo, topical_or_ocular, 0.3 mg/kg; how it was run: as §2
[19] = target: T2, Prostaglandin E2 receptor EP1 subtype (Mus musculus, UniProt P35375); assay: Displacement of [3H]PGE2 from mouse EP1 receptor expressed in CHO cells after 20 mins by scintillation counting; format: cell-based
T2 sequence (P35375 whole entry): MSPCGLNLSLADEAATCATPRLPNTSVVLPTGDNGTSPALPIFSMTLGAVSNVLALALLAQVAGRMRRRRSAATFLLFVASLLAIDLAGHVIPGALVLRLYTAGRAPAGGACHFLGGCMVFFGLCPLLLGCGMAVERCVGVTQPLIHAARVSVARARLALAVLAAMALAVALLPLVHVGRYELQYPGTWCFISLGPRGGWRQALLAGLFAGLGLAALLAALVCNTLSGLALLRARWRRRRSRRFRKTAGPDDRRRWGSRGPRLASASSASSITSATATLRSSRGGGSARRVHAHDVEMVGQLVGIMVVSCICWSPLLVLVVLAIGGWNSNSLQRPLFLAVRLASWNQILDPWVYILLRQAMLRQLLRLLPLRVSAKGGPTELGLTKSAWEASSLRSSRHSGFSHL

[20] = Drug release from PLGA microsphere assessed as compound remaining in microsphere at 100 ug/ml after 21 days in presence of 5% methanol; format: physicochemical; settings: 504 h
Rattus norvegicus [21] = assay: Induction of bone fracture healing in CrJ:CD(SD)IGS rat assessed as breaking strength of fractured fibulae at 10 ug/kg administered tropically as PLGA microsphere formulation measured after 17 days relative to control; format: functional; how it was run: as §1
[22] = Drug release from PLGA microsphere assessed as compound remaining in microsphere at 100 ug/ml after 28 days in presence of 5% methanol; format: physicochemical; settings: 672 h
[23] = Drug release from PLGA microsphere assessed as compound remaining in microsphere at 100 ug/ml after 14 days in presence of 5% methanol; format: physicochemical; settings: 336 h
[24] = target: Prostaglandin E2 receptor EP2 subtype (Rattus norvegicus, UniProt Q62928); assay: Agonist activity at rat EP2 receptor expressed in CHO cells assessed as cAMP production after 10 mins by radioimmunoassay; format: functional, cell-based
How it was run: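 CHO cells expressing rat EP2 receptor, seeded 1 × 10^5 cells/well and grown 2 days; washed, incubated 10 min at 37 °C in MEM with 2 µM diclofenac, then preincubated 10 min in assay medium with 1% BSA. Compound added, 10 min at 37 °C, stopped with ice-cold 10% trichloroacetic acid; cAMP measured by radioimmunoassay.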

[25] = Drug release from PLGA microsphere assessed as compound remaining in microsphere at 100 ug/ml after 7 days in presence of 5% methanol; format: physicochemical; settings: 168 h
Rattus norvegicus [26] = assay: Induction of bone fracture healing in CrJ:CD(SD)IGS rat assessed as breaking strength of fractured fibulae at 3 ug/kg administered tropically as PLGA microsphere formulation measured after 17 days relative to control; format: functional; how it was run: as §1

Sequence of Prostaglandin E2 receptor EP4 subtype (Mus musculus, UniProt P32240) (P32240 whole entry): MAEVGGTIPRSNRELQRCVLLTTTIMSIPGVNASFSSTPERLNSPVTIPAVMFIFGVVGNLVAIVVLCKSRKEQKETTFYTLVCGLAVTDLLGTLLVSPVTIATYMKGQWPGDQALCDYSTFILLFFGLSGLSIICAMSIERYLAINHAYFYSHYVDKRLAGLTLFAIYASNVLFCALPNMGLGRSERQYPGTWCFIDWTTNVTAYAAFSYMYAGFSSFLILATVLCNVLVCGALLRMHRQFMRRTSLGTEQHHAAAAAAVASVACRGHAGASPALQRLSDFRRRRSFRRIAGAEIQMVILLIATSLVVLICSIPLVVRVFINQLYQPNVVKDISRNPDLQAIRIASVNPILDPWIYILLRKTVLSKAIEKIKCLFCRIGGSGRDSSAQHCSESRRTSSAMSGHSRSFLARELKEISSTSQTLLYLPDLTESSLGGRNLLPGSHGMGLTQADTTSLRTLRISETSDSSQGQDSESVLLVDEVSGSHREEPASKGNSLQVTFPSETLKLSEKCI
Sequence of Prostaglandin E2 receptor EP2 subtype (Mus musculus, UniProt Q62053) (Q62053 whole entry): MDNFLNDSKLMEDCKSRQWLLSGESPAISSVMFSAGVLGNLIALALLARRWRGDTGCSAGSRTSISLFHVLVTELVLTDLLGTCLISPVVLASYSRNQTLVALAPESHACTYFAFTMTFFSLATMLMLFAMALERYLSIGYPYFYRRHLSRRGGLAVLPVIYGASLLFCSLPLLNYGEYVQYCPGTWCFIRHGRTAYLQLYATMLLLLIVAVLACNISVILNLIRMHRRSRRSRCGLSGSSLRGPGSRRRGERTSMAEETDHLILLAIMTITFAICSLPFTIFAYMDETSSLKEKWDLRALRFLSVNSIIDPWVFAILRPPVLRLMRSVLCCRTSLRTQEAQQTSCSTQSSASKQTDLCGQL
Sequence of Prostaglandin E2 receptor EP4 subtype (Rattus norvegicus, UniProt P43114) (P43114 whole entry): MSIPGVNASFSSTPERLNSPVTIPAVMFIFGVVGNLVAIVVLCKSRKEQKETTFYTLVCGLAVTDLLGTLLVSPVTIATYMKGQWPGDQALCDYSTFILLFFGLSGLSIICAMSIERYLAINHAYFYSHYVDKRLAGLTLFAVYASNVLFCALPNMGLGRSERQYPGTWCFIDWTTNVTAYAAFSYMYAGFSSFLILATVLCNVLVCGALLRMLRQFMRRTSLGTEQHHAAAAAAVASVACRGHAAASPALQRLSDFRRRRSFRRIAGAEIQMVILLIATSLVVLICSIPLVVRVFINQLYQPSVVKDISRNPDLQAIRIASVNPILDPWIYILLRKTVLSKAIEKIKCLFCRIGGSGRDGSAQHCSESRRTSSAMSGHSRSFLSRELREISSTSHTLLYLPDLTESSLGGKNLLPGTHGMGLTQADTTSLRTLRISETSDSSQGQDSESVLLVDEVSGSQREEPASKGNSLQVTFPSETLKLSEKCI
Sequence of Prostaglandin E2 receptor EP2 subtype (Rattus norvegicus, UniProt Q62928) (Q62928 whole entry): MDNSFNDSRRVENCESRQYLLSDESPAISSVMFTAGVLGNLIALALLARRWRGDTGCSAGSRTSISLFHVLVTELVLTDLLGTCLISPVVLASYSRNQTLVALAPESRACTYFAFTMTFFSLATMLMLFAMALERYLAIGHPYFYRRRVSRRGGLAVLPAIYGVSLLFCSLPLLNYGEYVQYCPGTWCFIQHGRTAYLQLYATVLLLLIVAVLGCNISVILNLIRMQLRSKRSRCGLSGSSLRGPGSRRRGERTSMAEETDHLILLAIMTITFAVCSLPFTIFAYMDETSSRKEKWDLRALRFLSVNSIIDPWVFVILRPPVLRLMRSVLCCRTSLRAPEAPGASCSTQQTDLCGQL

Row | Structure (SMILES) | EC50 [1] | Activity (Rattus norvegicus [3]) | Ki [8] | Activity (Rattus norvegicus [10]) | Ki [12] | Ki [15] | Activity (Rattus norvegicus [16]) | Activity (Rattus norvegicus [17]) | Ki [19] | further results
1 | O=C(O)CCCSCCN1C(=O)CC[C@@H]1/C=C/[C@@H](O)Cc1cccc(-c2cc3ccccc3o2)c1 | 7 nM | 136.3% | 2000 nM | 95.4% | > 10 µM | 0.1 nM | 154% | Dose-dependent effect | > 10000 nM | Activity [2]: 83.5%; Activity (Rattus norvegicus [4]): 98.2%; Activity [5]: 91.1%; Activity (Rattus norvegicus [6]): 111.4%; Activity (Rattus norvegicus [7]): 104.6%; Activity (Rattus norvegicus [9]): 97.3%; Activity [11]: 94.8%; Activity [13]: 46.3%; Activity (Rattus norvegicus [14]): 106.3%; Activity (Rattus norvegicus [18]): 98.4%
2 | Cc1ccc2oc(-c3cccc(C[C@H](O)/C=C/[C@H]4CCC(=O)N4CCSc4nc(C(=O)O)cs4)c3)nc2c1 | 8.8 nM | 136% | 21 nM | 98.1% | > 10 µM | 0.21 nM | 144.3% | Dose-dependent effect | 1300 nM | Activity [20]: 85.2%; Activity (Rattus norvegicus [21]): 87.7%; Activity [22]: 79.3%; Activity [23]: 93.1%; EC50 [24]: > 10 µM; Activity [25]: 99.6%; Activity (Rattus norvegicus [26]): 77.7%
